Measurements of several laboratories.
Protocols differ between the studies behind these lines.
Target: Rhodopsin kinase GRK1 (GRK1, Homo sapiens, UniProt Q15835)
Sequence (Q15835 1-563, as in one of the studies): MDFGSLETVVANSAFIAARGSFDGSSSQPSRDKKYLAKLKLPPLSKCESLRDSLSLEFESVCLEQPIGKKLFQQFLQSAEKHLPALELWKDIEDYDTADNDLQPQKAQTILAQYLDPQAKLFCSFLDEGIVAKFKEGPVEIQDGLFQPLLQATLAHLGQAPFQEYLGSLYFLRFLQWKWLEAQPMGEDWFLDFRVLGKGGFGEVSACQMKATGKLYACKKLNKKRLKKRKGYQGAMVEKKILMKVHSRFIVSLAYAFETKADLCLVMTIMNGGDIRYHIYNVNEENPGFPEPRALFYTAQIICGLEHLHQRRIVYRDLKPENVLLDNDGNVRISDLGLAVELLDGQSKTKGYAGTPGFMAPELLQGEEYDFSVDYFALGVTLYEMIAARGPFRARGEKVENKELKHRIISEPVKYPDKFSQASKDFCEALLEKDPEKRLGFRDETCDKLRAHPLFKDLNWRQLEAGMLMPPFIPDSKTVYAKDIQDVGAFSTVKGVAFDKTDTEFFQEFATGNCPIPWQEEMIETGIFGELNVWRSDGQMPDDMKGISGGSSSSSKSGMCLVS

c1cncc(-c2cccc(Nc3nccc(NC4CCCCC4)n3)c2)c1 has a remaining binding of 44% (binding; competition with immobilised ligand; 10 µM).
CC(=O)N1CCC(c2ccc(C(=O)NC3=NCCN3)cc2C(F)(F)F)CC1 gave a remaining binding of 95% (cell-free assay; competition with immobilised ligand; 1 µM).
The remaining binding of FC(F)(F)Oc1cccc(-c2cnc3ccc(-c4ccncc4)nn23)c1 is reported as 38% (cell-free assay; competition with immobilised ligand; 5 µM).
F[C@@H]1CCN(c2nccc(-c3cnn4ncccc34)n2)C1 has a remaining binding of 100% (binding; 1 µM).
For O=C(NCC1CCOCC1)c1n[nH]cc1NC(=O)c1c(F)cccc1F, the remaining binding was 77% (binding; competition with immobilised ligand; 1 µM).
With CC1CCCN1c1nccc(-c2cnn3ncccc23)n1 (stereo not shown) the remaining binding was 82% (binding; 1 µM).
For O=C(c1ccc(Nc2ncc(Cl)c(-c3ccc(Cl)s3)n2)cc1)N1CCC(N2CCCC2)CC1, the remaining binding was 100% (binding; competition with immobilised ligand; 1 µM).
CNC(=O)[C@@H]1CC[C@@H](n2c(-c3ccc4cnccc4c3)nc3ccc(C(=O)NCc4cccc(C(N)=O)c4)cc32)C1 has a remaining binding of 67% (binding; competition with immobilised ligand; 1 µM).
The remaining binding of O=C(NCCCN1CCOCC1)c1ccc(Nc2ncc(Cl)c(-c3ccc(Cl)s3)n2)cc1 is reported as 100% (binding; competition with immobilised ligand; 1 µM).
With C=CC(=O)N1CCC(C(=O)NCC(=O)N2CCN(c3nc(-c4cnc(N)nc4C(F)F)nc(N4CCOCC4)n3)CC2)CC1 the remaining binding was 67% (binding; competition with immobilised ligand; 1 µM).
For CC1=C(C#N)C(c2ccc3c(c2)c(NC(=O)c2ccccc2C)nn3C)C(C#N)=C(C)N1, the remaining binding was 88% (cell-free assay; competition with immobilised ligand; 1 µM).
For N[C@@H]1CCN(c2nccc(-c3cnn4ncccc34)n2)C1, the remaining binding was 100% (binding; 1 µM).
The remaining binding of COCCOc1nc(-c2ccc(Cl)nc2)nc2c1CN(C(=O)c1ncn3ccccc13)CC2 is reported as 100% (cell-free assay; competition with immobilised ligand; 0.1 µM).
For COc1ncc2cc3ccccc3nc2c1C#N, the remaining binding was 98% (cell-free assay; competition with immobilised ligand; 5 µM).
With CS(=O)(=O)NCC[C@H](NC(=O)c1cncc2c1cnn2-c1ccc(F)cc1)c1ccnc(S(C)(=O)=O)c1 the remaining binding was 100% (cell-free assay; competition with immobilised ligand; 1 µM).
With COc1ccnn2ncc(-c3ccnc(N(C)C)n3)c12 the remaining binding was 82% (binding; 1 µM).
COc1cnc(Nc2cccc(S(N)(=O)=O)c2)nc1N1CCN(c2ccccc2)C(=O)C1 gave a remaining binding of 97% (binding; competition with immobilised ligand; 1 µM).
With C[C@@H]1CCN(c2nccc(-c3cnn4ncccc34)n2)C1 the remaining binding was 77% (binding; 1 µM).
CCC(=O)N[C@@H]1CC[C@H](C(=O)N(C)c2ccc(-c3nc4ccccc4o3)cc2)C1 gave a remaining binding of 76% (cell-free assay; competition with immobilised ligand; 1 µM).
